The source of these data is ChEMBL document CHEMBL1121998, “Synthesis and hypoglycemic activity of phenylalkyloxiranecarboxylic acid derivatives” (J Med Chem, 1982).

Series [1] concerns Rattus norvegicus. Nature of the series: Ability to decrease blood glucose levels in fasted rats at the dose of 0.6 mmol/kg was determined; No effect. Format: functional, organism-based. An outline of the steps: (§1)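 Male Sprague–Dawley SIV-50 or Mus Rattus rats (160–200 g), 6–12 per group, fasted overnight. Oral tube dosing as neutral aqueous solution or 1:1 Cremophor EL/water emulsion, 10 mL/kg. Retro-orbital blood taken before and at 2, 4 and 6 h; glucose measured enzymatically (HK/G6PDH). Change expressed relative to controls; two-sided Student's t test.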

In series [2] the test system is Rattus norvegicus. Nature of the series: Ability to decrease blood glucose levels in fasted rats at the dose of 0.6 mmol/kg was determined. Format: functional. In short, it runs like this: as §1
The species entered for series [3] is Rattus norvegicus. Nature of the series: Effective dose at which 50% of the rats show at least a 25% decrease of blood glucose levels compared to controls. Format: functional. An outline of the steps:
(§2)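 Overnight-fasted male rats (Sprague–Dawley SIV-50 or Mus Rattus, 160–200 g), 6–12 per group, dosed orally at 10 mL/kg as neutral aqueous solution or 1:1 Cremophor EL/water emulsion. Retro-orbital blood glucose by HK/G6PDH before and 2, 4, 6 h post-dose. ED50 (25%) = dose at which 50% of rats show ≥25% fall versus controls. Derived by linear or log-linear regression over at least four doses.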

Series [4] in a line: Compound was tested for its lethality in mice when administered perorally. Format: ADME, organism-based. The conditions noted are these: mouse, in vivo, po. In short, it runs like this: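 Groups of five female NMR mice (22-26 g), water ad libitum, food reduced to 50 g/kg body weight 18 h before dosing; single oral administration.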
Series [5] is filed under the species Rattus norvegicus. Description: Effective dose at which 50% of the rats show at least a 25% decrease of blood glucose levels compared to controls; Not feasible. Format: functional, organism-based. In short, it runs like this: as §2
Series [6] can be described thus: Tested for its effect on hepatic epoxide hydrolase; No significant inhibition up to 1e-3 mol/L.
The species entered for series [7] is Rattus norvegicus. Nature of the series: Effective dose at which 50% of the rats show at least a 25% decrease of blood glucose levels compared to controls; Reverse effect at higher dose.

SMILES strings stand for the structures. Calls of active or inactive are those of the source. No cut-off for these calls is given here.

Take `NC(=O)C1(CCCc2ccccc2)CO1` (stereo not given): the Decrease result in the series with Rattus norvegicus [1] was “inactive”.
In turn, `CCOC(=O)C1(CCCCCCCc2ccc(Cl)cc2)CO1` (stereo not given) registered a Decrease in the series with Rattus norvegicus [2] of less than 49%. For the same molecule, the ED50 in the series listed under Rattus norvegicus [3] is 270 µmol/kg. In series [4], this molecule displayed an LD50 of 950 µmol/kg.
Take `O=C([O-])C1(CCCCCc2ccccc2)CO1.[Na+]` (stereo not given): the ED50 result in the series listed under Rattus norvegicus [5] is “inactive”. The same molecule showed a Decrease with Rattus norvegicus [2] of less than 29%. Moreover, the LD50 in series [4] stood at 1060 µmol/kg. In addition, the Effect entry in series [6] is “No significant inhibition up to 1e-3 mol/L”.
Regarding `CCOC(=O)C1(CCCCCCc2ccccc2)CO1` (stereo not given), the ED50 entry in the series listed under Rattus norvegicus [5] was “inactive”. The Decrease in the series with Rattus norvegicus [2] is 24%.
In the case of `O=C([O-])C1(CCCc2ccc(Cl)cc2)CO1.[Na+]` (stereo not given), the Decrease in the series on Rattus norvegicus [2] was less than 68%. Further, it took a dose of 180 µmol/kg to reach the 50% effect level in the series filed under Rattus norvegicus [3] (ED50).
In the case of `CCOC(=O)C1(CCCc2ccc(C)cc2)CO1` (stereo not given), in the series with Rattus norvegicus [2], the Decrease was less than 27%. In series [6], the Effect entry is “No significant inhibition up to 1e-3 mol/L”.
For `CCOC(=O)C1(CCCc2ccc(Cl)cc2)OC12CCCCC2` (stereo not given), the Decrease entry with Rattus norvegicus [1] was “inactive”.
Regarding `COC(=O)C1OC1CCCc1ccccc1` (stereo not given), in the series on Rattus norvegicus [1], the Decrease result was “inactive”.
For `CCOC(=O)C1(CCCc2ccccc2)OC12CCCCC2` (stereo not given), the Decrease entry with Rattus norvegicus [1] is “inactive”.
`O=C([O-])C1(CCCCCc2ccc(Cl)cc2)CO1.[Na+]` (stereo not given) showed a Decrease with Rattus norvegicus [2] of 80%. In addition, the ED50 in the series filed under Rattus norvegicus [3] turned out to be 30 µmol/kg. Also, in series [4], the LD50 came out at 1640 µmol/kg. In series [6], the Effect entry is “No significant inhibition up to 1e-3 mol/L”.
With `CCOC(=O)C1(CCCc2ccc(Cl)c(Cl)c2)CO1` (stereo not given), the Decrease in the series with Rattus norvegicus [2] is recorded as less than 29%. In the series listed under Rattus norvegicus [3], the ED50 was 330 µmol/kg. In addition, in series [4], the LD50 worked out at 2870 µmol/kg. Moreover, in series [6], the Effect entry was “No significant inhibition up to 1e-3 mol/L”.
In the series on Rattus norvegicus [2], `CCOC(=O)C1(CCCc2ccccc2Cl)CO1` (stereo not given) returned a Decrease of less than 11%.
Regarding `CCOC(=O)C1(CCCc2ccc(OC)cc2)CO1` (stereo not given), in the series on Rattus norvegicus [1], the Decrease entry was “inactive”.
With `CCOC(=O)C1(CCCc2cccc(Cl)c2)CO1` (stereo not given), the Decrease in the series with Rattus norvegicus [2] is listed as less than 26%. The molecule further showed an ED50 in the series listed under Rattus norvegicus [3] of 680 µmol/kg.
With `CCOC(=O)C1(CCCc2ccccc2)CO1` (stereo not given), the Decrease in the series with Rattus norvegicus [2] is listed as less than 19%. Moreover, the ED50 in the series listed under Rattus norvegicus [3] was found to be 1170 µmol/kg. Moreover, the Effect result in series [6] is “No significant inhibition up to 1e-3 mol/L”.
For `CCOC(=O)C1(CCCc2ccc(C(C)(C)C)cc2)CO1` (stereo not given), the Decrease result with Rattus norvegicus [1] was “inactive”.
For the molecule `CCOC(=O)C1(CCCc2ccccc2)OC1(C)C` (stereo not given), the Decrease entry in the series with Rattus norvegicus [1] is “inactive”.
Molecule `O=C([O-])C1(CCCc2cccc(C(F)(F)F)c2)CO1.[Na+]` (stereo not given) had a Decrease in the series on Rattus norvegicus [2] of less than 77%. In the series filed under Rattus norvegicus [3], the ED50 is 80 µmol/kg. In series [6], the Effect result was “No significant inhibition up to 1e-3 mol/L”.
For the molecule `CCOC(=O)C1(CCCCCCCCc2ccccc2)CO1` (stereo not given), the Decrease result with Rattus norvegicus [1] is “inactive”.
For `CCOC(=O)C1(CCCCCc2ccccc2)CO1` (stereo not given), in the series filed under Rattus norvegicus [7], the ED50 was 80 µmol/kg. Besides, the Decrease in the series on Rattus norvegicus [2] is reported as less than 18%. This molecule also had an LD50 in series [4] of 880 µmol/kg. The Effect entry in series [6] was “No significant inhibition up to 1e-3 mol/L”.
For the molecule `CCOC(=O)C1(CCCCc2ccccc2)CO1` (stereo not given), in the series on Rattus norvegicus [2], the Decrease is less than 44%. In the series filed under Rattus norvegicus [3], this molecule gave an ED50 of 600 µmol/kg. The Effect result in series [6] is “No significant inhibition up to 1e-3 mol/L”.
In turn, `CCOC(=O)C1(CCCc2ccc(Cl)cc2)CO1` (stereo not given) had a Decrease in the series with Rattus norvegicus [2] of less than 30%. In addition, in the series filed under Rattus norvegicus [3], the ED50 was 200 µmol/kg. Further, the LD50 in series [4] was found to be 2720 µmol/kg. Further, in series [6], the Effect result was “No significant inhibition up to 1e-3 mol/L”.
Regarding `CCOC(=O)C1(CCCc2ccc(F)cc2)CO1` (stereo not given), in the series on Rattus norvegicus [2], the Decrease is given as less than 37%. In series [4], this molecule returned an LD50 of 3960 µmol/kg.
In the series on Rattus norvegicus [2], `CCOC(=O)C1(CCCc2cccc(C(F)(F)F)c2)CO1` (stereo not given) yielded a Decrease of less than 47%. In the series listed under Rattus norvegicus [3], the ED50 worked out at 170 µmol/kg. The molecule also came in with an LD50 in series [4] of 860 µmol/kg. In series [6], the Effect entry is “No significant inhibition up to 1e-3 mol/L”.
Turning to `CCN(CC)C(=O)C1(CCCc2ccccc2)CO1` (stereo not given), the Decrease entry in the series with Rattus norvegicus [1] was “inactive”.
Turning to `CCOC(=O)C1(CCCc2ccc(Cl)cc2)OC1(C)C` (stereo not given), the Decrease in the series with Rattus norvegicus [2] was 10%.
In the series with Rattus norvegicus [2], `CCOC(=O)C1(CCCCCc2ccc(Cl)cc2)CO1` (stereo not given) yielded a Decrease of 80%. In the series filed under Rattus norvegicus [3], this molecule yielded an ED50 of 20 µmol/kg. Further, the LD50 in series [4] was 930 µmol/kg. Moreover, the Effect entry in series [6] is “No significant inhibition up to 1e-3 mol/L”.
For the molecule `CCOC(=O)C1(CCCc2cc(Cl)ccc2OC)CO1` (stereo not given), the Decrease entry in the series on Rattus norvegicus [1] is “inactive”.
For `CCNC(=O)C1(CCCc2ccccc2)CO1` (stereo not given), in the series with Rattus norvegicus [1], the Decrease entry was “inactive”.
As for `CCOC(=O)C1(Cc2ccccc2)CO1` (stereo not given), the Decrease entry with Rattus norvegicus [1] was “inactive”. Further, the Effect result in series [6] was “No significant inhibition up to 1e-3 mol/L”.
`CCOC(=O)C1(CCc2ccccc2)CO1` (stereo not given): the Decrease result in the series with Rattus norvegicus [1] was “inactive”. Further, the Effect result in series [6] is “No significant inhibition up to 1e-3 mol/L”.
`CCOC(=O)C1(CCCCCCCc2ccccc2)CO1` (stereo not given): the ED50 entry in the series filed under Rattus norvegicus [5] was “inactive”. This molecule also showed a Decrease in the series with Rattus norvegicus [2] of 18%.
On to `CCOC(=O)C1OC1CCc1ccccc1` (stereo not given), for which, in the series on Rattus norvegicus [1], the Decrease result is “inactive”.

By ED50 is commonly meant the midpoint of the dose-response relation. The term LD50 denotes the dose at which mortality reaches 50%. A higher LD50 goes with a less toxic substance.
